Source: PubChem BioAssay (Broad Institute)
PDI inh: inhibitors of human protein disulfide isomerase. 0.052% of 350,000 active. AID 588391. PDI insulin aggregation turbidity, A650, 90 min. P07237. inhibition, % at 10 µM;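 active means mean inhibition across replicates of 30% or more, whatever share of single replicates reach that level; inconclusive means mean inhibition below 30% while every single replicate reaches 30%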
S100A4 inh HTS: S100A4-myosin IIA interaction inhibition. inhibition, % at 10.7 µM. P26447. S100A4/TAMRA-MyoIIA peptide fluorescence polarization. 0.14% of 360,000 active;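 active means mean inhibition of at least 70% across replicates, with every replicate also reaching that level; inconclusive means mean inhibition reaches 70% but some replicates fall short; inactive means mean inhibition below 70%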
Target sequence (P26447 whole entry, looked up): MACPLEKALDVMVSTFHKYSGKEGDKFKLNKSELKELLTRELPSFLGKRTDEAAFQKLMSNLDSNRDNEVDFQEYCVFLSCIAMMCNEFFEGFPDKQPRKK
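Material: S100A4 monomer protein | Medium: HEPES pH 7.2 with CaCl2, KCl, NaCl, DTT, Triton | Reagent: Labelled myosin peptide probe, 5 nM | Doses: One dose per compound | Times: 5 min incubation before reading | Benchmarks: Neutral control DMSO, positive control TFP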
SIRT5 block: blocks human SIRT5 desuccinylation of peptide; Q9NXA8; Purified SirT5, succinyl-peptide AMC, trypsin-coupled fluorescence; inhibition, % at 15 µM; 1.1% of 330,000 active; AID 652115; in the data active means inhibition above about 15%; inconclusive means no clear call, values can overlap the other calls
ERp5 block: inhibitors of human ERp5 | Q15084 | ERp5 insulin aggregation, absorbance 650 nm, 90 min | inhibition, % at 9.99 µM | 0.05% of 350,000 active;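 active means mean replicate inhibition above about 25%, with every replicate also reaching it, limit read from the data, passing the limit was not always enough; inconclusive means only one of those two criteria met; inactive means neither criterion met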
Target sequence (Q15084 whole entry, looked up): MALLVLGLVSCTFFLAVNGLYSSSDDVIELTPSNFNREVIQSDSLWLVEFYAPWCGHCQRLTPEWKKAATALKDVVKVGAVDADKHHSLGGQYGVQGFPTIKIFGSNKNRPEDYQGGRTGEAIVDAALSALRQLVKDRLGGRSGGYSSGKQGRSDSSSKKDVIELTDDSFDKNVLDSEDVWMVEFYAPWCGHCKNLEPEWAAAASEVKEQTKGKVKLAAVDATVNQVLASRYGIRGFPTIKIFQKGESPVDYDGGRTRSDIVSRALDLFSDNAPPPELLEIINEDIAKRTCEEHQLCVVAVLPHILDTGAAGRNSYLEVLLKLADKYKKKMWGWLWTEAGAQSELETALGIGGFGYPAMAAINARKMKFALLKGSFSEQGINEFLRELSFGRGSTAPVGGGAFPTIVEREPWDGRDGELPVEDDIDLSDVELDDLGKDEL
INS-1E GSIS act: GLuc luminescence reporter in INS-1E cells, primary screen for activators of glucose-dependent secretion of insulin; 0.61% of 370,000 active; AID 743287; INS-1E GLuc reporter insulin secretion, 2-3 h; activation, % at 16.6 µM;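 active means lowest replicate activation of at least 40%, so every replicate reaches that level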
Of the large screens only hits and unclear results are named; the others gave an inactive call; ! = not active in a repeat. An excerpt weighted towards active compounds, which were near 1.5% of everything screened.

COc1cccc(CNC(=O)C2CCCN(c3cnccn3)C2)c1 (stereo not drawn)	none
CCC(C)(C)C1CCc2c(sc(NC(=O)c3cccs3)c2C(N)=O)C1 (stereo not drawn)	none
CN(C(=O)COC(=O)c1cccs1)c1ccccc1	INS-1E GSIS act 117 (no result: SIRT5 block)
CCCC(=O)Nc1ncnc2c1ncn2[C@@H]1O[C@@H]2COP(=O)(O)O[C@H]2[C@H]1OC(=O)CCC	none (no result: INS-1E GSIS act)
CCc1nc2ccc(C(=O)NCCCN3CCCC3=O)cn2c1N(CCC(C)C)CCN(C)C	INS-1E GSIS act 49
COc1cc(CN2[C@@H]3CNC[C@H]2C3c2ccc(/C=C/c3ccccc3)cc2)cc(OC)c1 (stereo partly drawn)	INS-1E GSIS act 49! (no result: PDI inh)
Cc1ccccc1Nc1ccc2nonc2c1[N+](=O)[O-]	SIRT5 block 29
COc1cc(OC)cc(C(=O)N2CCC(N3CCN(c4ccccc4OC)CC3)CC2)c1	SIRT5 block 24
COc1ccc(OC)c(S(=O)(=O)N(C)CC(=O)N2CCCCC2)c1	none
CC1=C(C(=O)OCC(Br)(Br)Br)C(c2cccc([N+](=O)[O-])c2)NC(=O)N1CCCC(=O)O (stereo not drawn)	SIRT5 block 23
C[C@H]1CN([C@@H](C)CO)S(=O)(=O)c2ccc(C#CC3CC3)cc2O[C@@H]1CN(C)Cc1ccccc1F	SIRT5 block 17 (no result: PDI inh)
Cc1ccc(S(=O)(=O)Nc2ccc3c(c2)C(=O)N([C@H](C)CO)C[C@H](C)[C@@H](CN(C)Cc2ccc(C(F)(F)F)cc2)OCCCC[C@@H](C)O3)cc1	none (no result: PDI inh)
O=C(CSc1ccsc1[N+](=O)[O-])NCc1ccccc1	S100A4 inh HTS 104
O=C(C[C@H]1C=C[C@H](NC(=O)c2ccc3c(c2)OCO3)[C@H](CO)O1)NCc1ccc(Cl)cc1	none (no result: PDI inh, ERp5 block)
NS(=O)(=O)c1ccc(CCNc2nn3c(-c4cccc(OC(F)(F)F)c4)cnc3s2)cc1	INS-1E GSIS act 143
CC(C)NC(=O)Nc1cccc2c1O[C@H](CN(C)S(=O)(=O)c1ccc(F)cc1)[C@@H](C)CN([C@@H](C)CO)C2=O	none (no result: PDI inh)
CCOc1ccc(CCN2C(=O)C(=O)N([C@@H](Cc3ccccc3)CN3CCC[C@@H]3CN3C(=O)C(=O)NC[C@@H]3Cc3ccc(O)cc3)C[C@@H]2Cc2ccccc2)cc1	SIRT5 block 38 (no result: PDI inh)
Cc1ccc(S(=O)(=O)Nc2ccc3c(c2)C(=O)N([C@H](C)CO)C[C@H](C)[C@@H](CN(C)C(=O)Nc2ccc(C(F)(F)F)cc2)OCCCC[C@@H](C)O3)cc1	none (no result: PDI inh)
O=C(C[C@H]1CC[C@@H]2[C@H](COC[C@H](O)CN2Cc2cc(F)ccc2F)O1)N1CCc2ccccc2C1	none (no result: PDI inh)
CSc1nc(N2CCOCC2)c2sccc2n1	INS-1E GSIS act 76
CCN1C(=O)N/C(=C/c2ccc(C)o2)C1=O	none
CC(C)NC(=O)N(C)C[C@H]1OCCCC[C@@H](C)Oc2ccc(NC(=O)CCC(F)(F)F)cc2C(=O)N([C@@H](C)CO)C[C@@H]1C	none (no result: PDI inh)
CC(C)(C)C1CCc2c(sc(NC(=O)c3cccs3)c2C(N)=O)C1 (stereo not drawn)	INS-1E GSIS act 45 (no result: S100A4 inh HTS, SIRT5 block, ERp5 block)
COCC#Cc1cnc2c(c1)C(=O)N([C@H](C)CO)C[C@H](C)[C@@H](CN(C)C(=O)Nc1cccc(F)c1)O2	none (no result: PDI inh)
Cn1cncc1C#Cc1c(C=O)n(C)c2ccccc12	none
CNc1nc(Cl)nc2c1ncn2-c1ccccc1	INS-1E GSIS act 87 (no result: SIRT5 block)
O=C1C=CC(=O)c2c(O)c(CO)c(CO)c(O)c21	SIRT5 block 15 (no result: INS-1E GSIS act)
O=C(NC1CCCC1)N1CCCCN2[C@H](C1)[C@H](c1ccc(/C=C/c3ccccc3)cc1)[C@@H]2CO	SIRT5 block 28 (no result: PDI inh)
CCOC(=O)CSc1nnc([C@H](Cc2ccccc2)NC(=O)OC(C)(C)C)o1	none (no result: S100A4 inh HTS, SIRT5 block, ERp5 block, INS-1E GSIS act)
C[C@@H]1CN([C@H](C)CO)C(=O)c2cc(NS(=O)(=O)c3ccc(F)cc3)ccc2O[C@@H]1CN(C)Cc1ccncc1	none (no result: PDI inh)
COCC(=O)N1[C@@H]2c3ccc(C4=CCCCC4)c(=O)n3C[C@@H]2[C@@H](CO)[C@@H]1C(=O)N1CCN(C)CC1	none (no result: PDI inh)
COc1ccc2c(c1OC)C(=O)OC2	none (no result: PDI inh, INS-1E GSIS act)
CC1Cc2ccccc2N1C(=O)CSc1nc(-c2ccccc2)cs1 (stereo not drawn)	none
C[C@H]1CN([C@@H](C)CO)C(=O)Cc2cc(NC(=O)Cc3ccccc3)ccc2O[C@H]1CN(C)Cc1ccc(Oc2ccccc2)cc1	SIRT5 block 17 (no result: PDI inh)
C[C@H](CO)N1C[C@H](C)[C@H](CN(C)Cc2ccc(C(F)(F)F)cc2)Oc2c(NC(=O)c3ccc(-c4nccs4)cc3)cccc2C1=O	SIRT5 block 16 (no result: PDI inh)
Nc1cc(S(=O)(=O)O)cc([N+](=O)[O-])c1O	SIRT5 block 30
O=C(c1ccc(N2CCCC2)c([N+](=O)[O-])c1)N1CCN(S(=O)(=O)c2ccccc2)CC1	SIRT5 block 33
Cc1c([N+](=O)[O-])cc(C(=O)NCc2ccc(F)cc2)cc1[N+](=O)[O-]	SIRT5 block 111
COc1cc2c(cc1OC)CN(C(=O)CNS(=O)(=O)c1ccc(C)c(C)c1)CC2	INS-1E GSIS act 55
O=C(c1ccccc1)c1cc2cc(Cl)ccc2[nH]1	INS-1E GSIS act 41
O=C(Cc1nnc(NC(=O)Nc2ccccc2)s1)NCc1ccccc1	none
CC=Cc1ccc2n(c1=O)C[C@@H]1[C@@H](CO)[C@H](C(=O)NCC3CC3)[C@H]2N1C(=O)CC (mixture of isomers)	none (no result: PDI inh)
C[C@@H]1CN([C@H](C)CO)C(=O)Cc2cc(NC(=O)CCC(F)(F)F)ccc2O[C@@H]1CN(C)Cc1ccc(C(F)(F)F)cc1	none (no result: PDI inh, INS-1E GSIS act)
C[C@H]1CN([C@@H](C)CO)C(=O)c2cc(NC(=O)Nc3ccc(F)cc3)ccc2O[C@H]1CN(C)C(=O)Nc1cccc2ccccc12	none (no result: PDI inh)
C[C@H]1CN([C@@H](C)CO)S(=O)(=O)c2ccc(-c3cccc(F)c3)cc2O[C@H]1CN(C)C(=O)Nc1cc(F)ccc1F	none (no result: PDI inh, SIRT5 block)
O=C(C1CC1)N1CC(=O)N2[C@H](CO)[C@@H](c3ccc(C#Cc4cccc(F)c4)cc3)[C@@H]2C1	none (no result: PDI inh)
O=C(CCCN1C(=O)/C(=C/c2ccccc2)SC1=S)Nc1ccc(C(=O)O)c(O)c1	SIRT5 block 46
S=c1[nH]nc(C2CCCCC2)n1/N=C/c1ccncc1	none
Cc1nn(CC(=O)OCC(=O)NCCc2ccc(F)cc2)c(C)c1[N+](=O)[O-]	none
Cc1ccc(S(=O)(=O)N2CCN(C(=O)c3ccc4c(c3)OCO4)CC2)cc1	none
O=C(CN1CCOCC1)N1CCCCN2[C@H](C1)[C@H](c1ccc(-c3ccccc3)cc1)[C@@H]2CO	SIRT5 block 21 (no result: PDI inh)
COc1ccc(CNC(=O)C(c2ccco2)N(C(=O)Cc2cccs2)c2cccnc2)cc1 (stereo not drawn)	SIRT5 block 35
CCS(=O)(=O)N1CC(=O)N2[C@@H](CO)[C@H](c3ccc(C#Cc4ccc(F)cc4)cc3)[C@@H]2C1	none (no result: PDI inh)
